Assay results as given in ChEMBL document CHEMBL2331445, “Chemical, biochemical and microbiological properties of a brominated nitrovinylfuran with broad-spectrum antibacterial activity” (Bioorg Med Chem, 2013).
pIC50: −log10 of the molar value. Converted amounts (≈) assume the structure as drawn. The source made the active and inactive calls. No cut-off for these calls is given here.

Key:
[1] = Cytotoxicity against human SW707 cells after 72 hrs by crystal violet staining method; assay type: ADME, cell-based; conditions: SW707, 72 h
[2] = tested on: CAPAN-1; experiment: Cytotoxicity against human Capan1 cells after 72 hrs by crystal violet staining method; assay type: ADME, cell-based; conditions: CAPAN-1, 72 h
[3] = tested on: Ca-Ski; experiment: Cytotoxicity against human CaSki cells after 72 hrs by crystal violet staining method; assay type: ADME, cell-based
[4] = tested on: Calu-6; experiment: Cytotoxicity against human Calu6 cells after 72 hrs by crystal violet staining method; assay type: ADME, cell-based; conditions: Calu-6, 72 h
[5] = tested on: MeWo; experiment: Cytotoxicity against human MeWo cells after 72 hrs by crystal violet staining method; assay type: ADME, cell-based
[6] = tested on: A-431; experiment: Cytotoxicity against human A431 cells after 72 hrs by crystal violet staining method; assay type: ADME, cell-based; conditions: A-431, 72 h
[7] = Cytotoxicity against human Flow 2002 cells after 72 hrs by crystal violet staining method; assay type: ADME, cell-based; conditions: Flow 2002, 72 h
[8] = tested on: HaCaT; experiment: Cytotoxicity against human HaCaT cells after 72 hrs by crystal violet staining method; assay type: ADME, cell-based
[9] = tested on: Staphylococcus aureus; experiment: microbe, parasite or virus in culture; assay type: functional; conditions: NCTC 10442
[10] = tested on: Staphylococcus aureus; experiment: microbe, parasite or virus in culture; assay type: functional; conditions: ATCC 25923
[11] = Inhibition of Staphylococcus aureus MurA2 expressed in Escherichia coli BL21(lambdaDE3) using UNAG and PEP as substrate incubated for 10 mins prior to PEP addition measured after 60 mins by spectrophotometric analysis; conditions: for pIC50: read-out: IC50
[12] = Inhibition of Pseudomonas aeruginosa MurA expressed in Escherichia coli BL21(lambdaDE3) using UNAG and PEP as substrate incubated for 10 mins prior to PEP addition measured after 60 mins by spectrophotometric analysis; conditions: for pIC50: read-out: IC50
[13] = biological target: UDP-N-acetylglucosamine 1-carboxyvinyltransferase (Escherichia coli K-12, UniProt P0A749, C115D); experiment: Inhibition of Escherichia coli MurA C115D mutant expressed in Escherichia coli BL21(lambdaDE3) using UNAG and PEP as substrate incubated for 10 mins prior to PEP addition measured after 60 mins by spectrophotometric analysis; conditions: for pIC50: read-out: IC50
[14] = biological target: T1, UDP-N-acetylglucosamine 1-carboxyvinyltransferase (Escherichia coli K-12, UniProt P0A749); experiment: Inhibition of Escherichia coli MurA expressed in Escherichia coli BL21(lambdaDE3) using UNAG and PEP as substrate incubated for 10 mins prior to PEP addition measured after 60 mins by spectrophotometric analysis; conditions: for pIC50: read-out: IC50
[15] = tested on: Pseudomonas aeruginosa; experiment: microbe, parasite or virus in culture; assay type: functional; conditions: ATCC 27853
[16] = tested on: Escherichia coli; experiment: microbe, parasite or virus in culture; assay type: functional; conditions: ATCC 25922
[17] = Induction of GSSG formation in citrate buffer at 100 uM by RP-LC/MS analysis
[18] = Induction of GSH-adduct formation in citrate buffer at100 uM by RP-LC/MS analysis; conditions: 100 µM
[19] = tested on: Dengue virus; conditions: at 50 µM
[20] = biological target: Prothrombin (Homo sapiens) (UniProt P00734); conditions: at 25 µM
[21] = biological target: Methionine aminopeptidase 2 (Homo sapiens) (UniProt P50579); conditions: at 10 µM
[22] = biological target: Methionine aminopeptidase 1 (Homo sapiens) (UniProt P53582); conditions: at 10 µM
[23] = tested on: Escherichia coli; conditions: at 10 µM
[24] = biological target: T1, UDP-N-acetylglucosamine 1-carboxyvinyltransferase; experiment: Induction of Escherichia coli MurA-mediated 2-bromo-5-(2-nitrovinyl)furan formation assessed as enzyme-(R)-methyl 3-mercapto-2-(6-methoxy-2-oxo-2H-chromene-3-carboxamido)propanoate adduct level at 200 to 300 uM after 1 hr by SDS-PAGE analysis
How it was run: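 E. coli MurA was incubated with the fluorescent coumarin cysteine thiol, with or without test compound. After 1 h, aliquots were quenched in non-reducing Laemmli buffer (one sample in reducing buffer), heated to 95 °C for 3 min and run on 12% SDS-PAGE. Protein-bound fluorophore was imaged at 365 nm excitation.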

[25] = Drug degradation assessed as 5-bromofuran-2-carbaldehyde formation at 100 uM by HPLC-UV analysis in absence of MurA; assay type: physicochemical
How it was run: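 Test compound (100 µM) was held under standard MurA assay buffer conditions without enzyme, then stopped at several time points. HPLC-UV used a C18 column, 37 °C, and a 0.1% TFA water/acetonitrile gradient. Aldehyde formation was followed at 290 nm.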

[26] = tested on: UDP-N-acetylglucosamine 1-carboxyvinyltransferase (Escherichia coli K-12), P0A749 [C115D]; experiment: Inhibition of Escherichia coli MurA C115D mutant expressed in Escherichia coli BL21(lambdaDE3) using UNAG and PEP as substrate at 50 to 500 uM incubated for 30 mins by 2,2'-dithiopyridine based spectrophotometric analysis
How it was run: (§1)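 MurA (wild-type or C115D) was incubated with test compound at an equimolar ratio or 10-fold excess in 50 mM Tris pH 7.8 at room temperature for 30 min. 2,2'-Dithiodipyridine was then added in 0.5 M citrate pH 4 with 6 M urea for 30 min and quenched with 4% TFA. 2-Thiopyridone was measured by HPLC at 342 nm against a compound-free control.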

[27] = biological target: UDP-N-acetylglucosamine 1-carboxyvinyltransferase (Escherichia coli K-12) (UniProt P0A749); experiment: Inhibition of Escherichia coli MurA expressed in Escherichia coli BL21(lambdaDE3) using UNAG and PEP as substrate at 50 to 500 uM incubated for 30 mins by 2,2'-dithiopyridine based spectrophotometric analysis; how it was run: as §1
[28] = Prodrug activation in citrate buffer assessed as debromination at 100 uM at pH 6 in presence of GSH; assay type: physicochemical; conditions: pH 6, 100 µM
How it was run: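 Inhibitor and glutathione, each at 100 µM final, in 50 mM sodium citrate pH 6.0. Aliquots were withdrawn every 30 s for 3 min and at 4 and 5 min, quenched, and analysed by reversed-phase HPLC-UV.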

[29] = Half life of the compound in Muller-Hinton medium at 100 uM at pH 5.8; assay type: physicochemical
How it was run: (§2)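 Compound (100 µM) was dissolved in Müller-Hinton medium (pH 7.2, or adjusted to pH 5.8) and aliquots were injected onto HPLC at different time points. Parent disappearance was read at 390 nm. Half-life came from a first-order plot of log peak area versus time, t1/2 = ln2/kobs.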

[30] = Drug degradation in Muller-Hinton medium assessed as disappearance of parent compound at 100 uM at pH 7.2 by HPLC-UV analysis; assay type: physicochemical; conditions: buffer, pH 7.2, 100 µM; TDE = time-dependent effect; how it was run: as §2
[31] = Half life of the compound in Muller-Hinton medium at 100 uM at pH 7.2; assay type: physicochemical; how it was run: as §2
[32] = Half life of the compound in citrate buffer at pH 6
[33] = Half life of the compound in tris buffer at pH 7.8
[34] = Cytotoxicity against human lymphoblastoid cells assessed as cell vaibility at 3.4 uM; assay type: cell-based; conditions: read-out: Activity
[35] = biological target: UDP-N-acetylglucosamine 1-carboxyvinyltransferase (Escherichia coli K-12) (UniProt P0A749); experiment: Irreversible inhibition of Escherichia coli MurA expressed in Escherichia coli BL21(lambdaDE3) using UNAG and PEP as substrate at 1.25 uM incubated up to 80 min prior to PEP addition measured after 60 mins by spectrophotometric analysis; conditions: TDE = time-dependent effect
How it was run: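 Phosphate-release MurA assay: 12 nM E. coli MurA, 250 µM UNAG, 125 µM PEP, 25 mM Tris pH 7.8, 0.1% BSA, 37 °C. The pre-incubation period of inhibitor with enzyme was varied before PEP addition. Reaction ran 60 min, was stopped with malachite green reagent, and read at 620 nm.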

[36] = biological target: UDP-N-acetylglucosamine 1-carboxyvinyltransferase (Escherichia coli K-12) (UniProt P0A749); experiment: Inhibition of Escherichia coli MurA expressed in Escherichia coli BL21(lambdaDE3) using UNAG and PEP as substrate at 5 uM incubated for 10 mins […] measured after 60 mins by spectrophotometric analysis
How it was run: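 MurA (12 nM) was pre-incubated with UNAG and inhibitor for 10 min at 37 °C, and the reaction was started with PEP. Final conditions: UNAG 250 µM, PEP 125 µM, 25 mM Tris pH 7.8, 0.1% BSA, 1% DMSO. After 60 min at 37 °C, malachite green/molybdate reagent was added and phosphate was read at 620 nm after 10 min. Run in triplicate.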

[37] = Cytotoxicity against human lymphoblastoid cells assessed as cell vaibility at 46 uM; assay type: cell-based; conditions: read-out: Activity

UDP-N-acetylglucosamine 1-carboxyvinyltransferase (Escherichia coli K-12), sequence (P0A749 whole entry): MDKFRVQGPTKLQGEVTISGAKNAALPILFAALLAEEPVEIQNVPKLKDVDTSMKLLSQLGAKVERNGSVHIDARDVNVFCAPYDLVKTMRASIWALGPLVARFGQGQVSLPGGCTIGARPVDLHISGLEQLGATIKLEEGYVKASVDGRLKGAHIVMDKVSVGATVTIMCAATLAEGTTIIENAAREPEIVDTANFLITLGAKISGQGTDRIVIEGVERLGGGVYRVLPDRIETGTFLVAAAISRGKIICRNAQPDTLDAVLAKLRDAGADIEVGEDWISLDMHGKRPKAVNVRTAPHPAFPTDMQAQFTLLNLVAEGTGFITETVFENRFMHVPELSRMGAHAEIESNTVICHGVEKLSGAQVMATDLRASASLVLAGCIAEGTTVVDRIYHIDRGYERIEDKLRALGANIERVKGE
T1 sequence (P0A749 whole entry): as above
UDP-N-acetylglucosamine 1-carboxyvinyltransferase (Escherichia coli K-12, UniProt P0A749, C115D), sequence (P0A749 whole entry C115D): as the sequence (P0A749 whole entry) above, with C115D counted along it
Methionine aminopeptidase 2 (Homo sapiens), sequence (P50579 2-478 limits assumed): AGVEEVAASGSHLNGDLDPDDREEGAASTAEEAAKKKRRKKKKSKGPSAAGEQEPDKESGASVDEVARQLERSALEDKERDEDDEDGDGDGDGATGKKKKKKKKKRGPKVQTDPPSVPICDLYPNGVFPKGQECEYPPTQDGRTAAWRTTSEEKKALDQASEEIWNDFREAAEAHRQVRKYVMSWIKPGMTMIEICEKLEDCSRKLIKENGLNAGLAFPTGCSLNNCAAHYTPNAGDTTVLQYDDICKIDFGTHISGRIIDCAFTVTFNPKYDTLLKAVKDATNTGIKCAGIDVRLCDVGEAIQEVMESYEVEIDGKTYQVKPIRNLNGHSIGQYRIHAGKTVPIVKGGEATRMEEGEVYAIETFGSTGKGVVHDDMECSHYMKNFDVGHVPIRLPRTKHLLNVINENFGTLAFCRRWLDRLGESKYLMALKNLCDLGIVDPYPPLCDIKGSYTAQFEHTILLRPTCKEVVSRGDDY
UDP-N-acetylglucosamine 1-carboxyvinyltransferase (Escherichia coli K-12), P0A749 [C115D], sequence (P0A749 whole entry C115D): as the sequence (P0A749 whole entry) above, with C115D counted along it

Structure (SMILES)	pIC50 [1]	pIC50 [2]	pIC50 [3]	pIC50 [4]	pIC50 [5]	pIC50 [6]	pIC50 [7]	pIC50 [8]	MIC [9] [µg/mL]	MIC [10] [µg/mL]	MIC [15] [µg/mL]	MIC [16] [µg/mL]	Activity [17]	Activity [18]	inhibition [19]	inhibition [20]	inhibition [21]	inhibition [22]	inhibition [23]	pIC50 [11]	other results
O=Cc1ccc(Br)o1	≤ 4.00	≤ 4.00	≤ 4.00	≤ 4.00	≤ 4.00	≤ 4.00	≤ 4.00	≤ 4.00	> 32	> 32	> 32	> 32	Active	Active	inactive	inactive	inactive	inactive	inactive		IC50 [11]: Not Active; IC50 [12]: Not Active; IC50 [13]: Not Active; IC50 [14]: Not Active
O=[N+]([O-])/C(Br)=C/c1ccc(Br)o1	4.33	4.44	4.30	5.00	4.37	4.62	5.05	4.48	4 (≈ 13.5 µM)	4 (≈ 13.5 µM)	2 (≈ 6.74 µM)	4 (≈ 13.5 µM)	Not Active	Not Active	12%	8%	13%	inactive	85%	5.41	pIC50 [12]: 5.55; pIC50 [13]: 4.73; pIC50 [14]: 5.55; Drug metabolism [24]: Active; Stability [25]: Unstable; inhibition [26]: Active; inhibition [27]: Active; Drug metabolism [28]: Active; half-life at 100 µM [29]: 1 h; Drug degradation [30]: tde; half-life at 100 µM [31]: 8 min; half-life [32]: 6 h; half-life [33]: 0.5 h; viability at 3.4 µM [34]: > 70%; inhibition [35]: tde; inhibition [36]: Active
O=[N+]([O-])/C=C/c1ccc(Br)o1	4.66	4.72	4.74	5.30	4.68	4.92	5.22	4.82	2 (≈ 9.17 µM)	2 (≈ 9.17 µM)	4 (≈ 18.3 µM)	2 (≈ 9.17 µM)	Active	Not Active	26%	19%	7%	inactive	30%	4.68	pIC50 [12]: 4.69; pIC50 [13]: 4.62; pIC50 [14]: 4.56; half-life [32]: 116 h; half-life [33]: 58 h; viability at 46 µM [37]: > 70%
